These results are taken from ChEMBL document CHEMBL4602675, “The Marine Natural Product Manzamine A Inhibits Cervical Cancer by Targeting the SIX1 Protein” (J Nat Prod, 2020).

The test system of experiment [1] is C-33-A. The experiment can be described thus: Induction of apoptosis in human C33A cells assessed as early apoptotic cells at 4 uM after 48 hrs by Annexin V-FITC/PI double staining based flow cytometric analysis (reference value: 12.9%). Format: functional. Background: Flow cytometry measures light scatter and fluorescence of single cells or particles in a stream.

Experiment [2] deals with T1, Homeobox protein SIX1 (Homo sapiens) (UniProt Q15475).
T1 sequence (whole entry): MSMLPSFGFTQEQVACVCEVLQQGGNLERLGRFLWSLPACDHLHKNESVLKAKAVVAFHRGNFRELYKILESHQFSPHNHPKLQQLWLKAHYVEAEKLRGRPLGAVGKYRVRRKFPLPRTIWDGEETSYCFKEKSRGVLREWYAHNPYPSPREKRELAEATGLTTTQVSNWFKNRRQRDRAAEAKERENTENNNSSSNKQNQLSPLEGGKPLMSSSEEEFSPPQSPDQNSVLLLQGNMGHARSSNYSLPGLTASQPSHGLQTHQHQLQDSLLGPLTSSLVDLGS
The experiment can be described thus: Inhibition of SIX1 in human C33A cells at 2 to 4 uM after 48 hrs by Western blot analysis. Format: cell-based. The conditions noted are these: C-33-A. Put shortly:
(§1)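 Cells were seeded at 1 × 10^6 per 100 mm dish and treated next day with 2 or 4 μM for 48 h. They were trypsinised, PBS-washed and lysed in RIPA with protease inhibitors. Equal protein was run on SDS-PAGE and transferred to PVDF. Primary antibodies were used at 1:500, with BSA 3% for blocking and antibodies for CK2α, Rb and pRb, otherwise 5% milk in TBST. HRP secondary at 1:2000, chemiluminescence detection.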
In general terms: A western blot detects proteins with antibodies after separation by electrophoresis.

Experiment [3] concerns the target Casein kinase II subunit alpha (Homo sapiens) (UniProt P68400). As to the kind of experiment: Potency index, ratio for inhibition activity of apigenin to test compound for inhibition of CK2alpha in human CaSki cells after 48 hrs by Western blot analysis. It is filed as cell-based. To be noted: Ca-Ski. Put shortly: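 Cells plated at 1 × 10^6 per 100 mm dish and treated next day for 48 h with test compound (2 or 4 μM) or apigenin (10, 20 or 40 μM). RIPA lysates with protease inhibitors; equal protein loaded for SDS-PAGE, then PVDF transfer. Blocked in 5% milk/TBST (3% BSA for CK2α); anti-SIX1 or anti-CK2α 1:500, HRP secondary 1:2000; chemiluminescent detection.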

For experiment [4] the target is unchanged. As to the kind of experiment: Inhibition of CK2alpha in human SiHa cells at 2 to 4 uM after 48 hrs by Western blot analysis. Format: cell-based. In short, it runs like this:
as §1

The subject of experiment [5] is SiHa. As to the kind of experiment: Antiproliferative activity against human SiHa cells assessed as reduction in cell viability after 24 hrs by CellTiter-Glo assay. Format: functional, cell-based. In short, it runs like this:
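ATP-based luminescent viability readout. Cells were grown in DMEM with 10% FBS, 2 mM L-glutamine and penicillin-streptomycin at 37 °C, 5% CO2. 2 × 10^4 cells/well were seeded, then exposed the next day to 0–40 μM for 24, 48 or 72 h. % viability = 100 × treated/control. IC50 was fitted from a sigmoid dose-response curve. Run at least three times in quadruplicate; mean ± SEM.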
For orientation: Cellular ATP, detected with luciferase, serves as a proxy for viable cell number.

pIC50: −log10 of the molar value. Activity calls are given as the source filed them. The calls are words filed in the database; no cut-off is given here.

Casein kinase II subunit alpha (Homo sapiens), sequence (P68400 whole entry, looked up): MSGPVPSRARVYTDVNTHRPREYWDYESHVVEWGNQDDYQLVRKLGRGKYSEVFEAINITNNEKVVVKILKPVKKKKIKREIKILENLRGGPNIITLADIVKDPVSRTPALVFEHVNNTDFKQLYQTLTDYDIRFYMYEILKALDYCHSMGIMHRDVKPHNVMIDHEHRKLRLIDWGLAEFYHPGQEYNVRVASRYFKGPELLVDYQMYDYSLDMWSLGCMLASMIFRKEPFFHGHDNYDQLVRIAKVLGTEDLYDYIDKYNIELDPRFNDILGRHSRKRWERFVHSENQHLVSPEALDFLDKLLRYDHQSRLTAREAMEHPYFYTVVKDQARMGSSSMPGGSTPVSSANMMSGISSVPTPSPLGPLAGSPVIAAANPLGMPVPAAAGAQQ

For orientation: pIC50 means the IC50 on a negative log10 scale, so that one unit is a factor of ten. As for `O[C@]12C=C(c3nccc4c3[nH]c3ccccc34)[C@@H]3CCN(CCCC/C=C\CC1)C[C@@]31C[C@@H]3/C=C\CCCCN3[C@H]12` [MANZAMINE A], in experiment [1], the Activity is 9.7%. Besides, the inhibition result in experiment [2] and in experiment [4] was “Active” throughout. In experiment [3], the Ratio was 10. For the same molecule, the pIC50 in experiment [5] was 4.70.
